Results reported in ChEMBL document CHEMBL5724801, “EUbOPEN Chemogenomics Library - Multiplex” (2024).
“And” between values parts separate entries of the source, which are not always exact repeats. Equal values may be shown once.

Experiments:
Fibroblast = assay: Multiplex assay against human fibroblast; format: toxicity, cell-based
In short: (§1)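 Live cells carried four stains from seeding: Hoechst33342, BioTracker Green Microtubule Cytoskeleton Dye, MitoTracker Red and Annexin V Alexa Fluor 680. They were imaged on a CQ1 microscope at 37°C and 5% CO2 after compound addition. Using CellPathfinder machine-learning gating, cells were split into Hoechst high-intensity objects or normal cells, normal cells into healthy, pyknosed or fragmented nuclei, and pyknosed cells into mitotic or apoptotic; tubulin, mitochondrial-mass and membrane-permeability phenotypes are per cents of healthy-nucleus cells.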

U2OS = assay: Multiplex assay against U2OS; format: toxicity, cell-based; settings: human; in short: as §1
[1] = 12 h, 1 µM, compound concentration 1 uM
[2] = 12 h, 10 µM, compound concentration 10 uM
[3] = 24 h, 1 µM, compound concentration 1 uM
[4] = 24 h, 10 µM, compound concentration 10 uM
[5] = 48 h, 1 µM, compound concentration 1 uM
[6] = 48 h, 10 µM, compound concentration 10 uM

**Q.** Which results are given for CN1CCN(c2cc(-c3ccccc3)nc(N)n2)CC1?
**A.** Population Apoptotic (%) (Fibroblast; [1]): 47% and 37%; Population Fragmented Nuclei (%) (Fibroblast; [1]): 15% and 28%; Population Healthy Nuclei (%) (Fibroblast; [1]): 68% and 45%; Population Hoechst High Intensity Objects (%) (Fibroblast; [1]): 2% and 5%; Population Membrane Permeable-Phenotype (%) (Fibroblast; [1]): 1% and 11%; Population Mitochondria Different-Phenotype (%) (Fibroblast; [1]): 10% and 11%; Population Mitotic Cells (%) (Fibroblast; [1]): 52% and 62%; Population Normal (%) (Fibroblast; [1]): 97% and 94%; Population Pyknosed Nuclei (%) (Fibroblast; [1]): 15% and 26%; Population Tubulin-Different-Phenotype (%) (Fibroblast; [1]): 25% and 66%; Total Cell Count (Fibroblast; [1]): 135 and 97; Population Apoptotic (%) (Fibroblast; [2]): 48% and 36%; Population Fragmented Nuclei (%) (Fibroblast; [2]): 16% and 40%; Population Healthy Nuclei (%) (Fibroblast; [2]): 67% and 36%; Population Hoechst High Intensity Objects (%) (Fibroblast; [2]): 2% and 7%; Population Membrane Permeable-Phenotype (%) (Fibroblast; [2]): 0% and 10%; Population Mitochondria Different-Phenotype (%) (Fibroblast; [2]): 6% and 12%; Population Mitotic Cells (%) (Fibroblast; [2]): 51% and 64%; Population Normal (%) (Fibroblast; [2]): 97% and 92%; Population Pyknosed Nuclei (%) (Fibroblast; [2]): 15% and 22%; Population Tubulin-Different-Phenotype (%) (Fibroblast; [2]): 44% and 67%; Total Cell Count (Fibroblast; [2]): 216 and 118; Population Apoptotic (%) (Fibroblast; [3]): 75% and 47%; Population Fragmented Nuclei (%) (Fibroblast; [3]): 17% and 36%; Population Healthy Nuclei (%) (Fibroblast; [3]): 65% and 44%; Population Hoechst High Intensity Objects (%) (Fibroblast; [3]): 2%; Population Membrane Permeable-Phenotype (%) (Fibroblast; [3]): 1% and 8%; Population Mitochondria Different-Phenotype (%) (Fibroblast; [3]): 3% and 8%; Population Mitotic Cells (%) (Fibroblast; [3]): 25% and 52%; Population Normal (%) (Fibroblast; [3]): 97%; Population Pyknosed Nuclei (%) (Fibroblast; [3]): 16% and 18%; Population Tubulin-Different-Phenotype (%) (Fibroblast; [3]): 19% and 50%; Total Cell Count (Fibroblast; [3]): 145 and 106; Population Apoptotic (%) (Fibroblast; [4]): 41% and 29%; Population Fragmented Nuclei (%) (Fibroblast; [4]): 12% and 33%; Population Healthy Nuclei (%) (Fibroblast; [4]): 70% and 43%; Population Hoechst High Intensity Objects (%) (Fibroblast; [4]): 2%; Population Membrane Permeable-Phenotype (%) (Fibroblast; [4]): 1% and 4%; Population Mitochondria Different-Phenotype (%) (Fibroblast; [4]): 6%; Population Mitotic Cells (%) (Fibroblast; [4]): 58% and 70%; Population Normal (%) (Fibroblast; [4]): 97%; Population Pyknosed Nuclei (%) (Fibroblast; [4]): 17% and 23%; Population Tubulin-Different-Phenotype (%) (Fibroblast; [4]): 41% and 64%; Total Cell Count (Fibroblast; [4]): 213 and 107; Population Apoptotic (%) (Fibroblast; [5]): 70% and 50%; Population Fragmented Nuclei (%) (Fibroblast; [5]): 22% and 36%; Population Healthy Nuclei (%) (Fibroblast; [5]): 62% and 49%; Population Hoechst High Intensity Objects (%) (Fibroblast; [5]): 2% and 3%; Population Membrane Permeable-Phenotype (%) (Fibroblast; [5]): 0% and 2%; Population Mitochondria Different-Phenotype (%) (Fibroblast; [5]): 2% and 6%; Population Mitotic Cells (%) (Fibroblast; [5]): 30% and 50%; Population Normal (%) (Fibroblast; [5]): 97% and 96%; Population Pyknosed Nuclei (%) (Fibroblast; [5]): 15% and 14%; Population Tubulin-Different-Phenotype (%) (Fibroblast; [5]): 20% and 54%; Total Cell Count (Fibroblast; [5]): 137 and 101; Population Apoptotic (%) (Fibroblast; [6]): 40% and 66%; Population Fragmented Nuclei (%) (Fibroblast; [6]): 26% and 50%; Population Healthy Nuclei (%) (Fibroblast; [6]): 58% and 39%; Population Hoechst High Intensity Objects (%) (Fibroblast; [6]): 3%; Population Membrane Permeable-Phenotype (%) (Fibroblast; [6]): 0% and 9%; Population Mitochondria Different-Phenotype (%) (Fibroblast; [6]): 0% and 9%; Population Mitotic Cells (%) (Fibroblast; [6]): 59% and 33%; Population Normal (%) (Fibroblast; [6]): 96%; Population Pyknosed Nuclei (%) (Fibroblast; [6]): 14% and 10%; Population Tubulin-Different-Phenotype (%) (Fibroblast; [6]): 31% and 60%; Total Cell Count (Fibroblast; [6]): 227 and 114; Population Apoptotic (%) (U2OS; [1]): 80% and 62%; Population Fragmented Nuclei (%) (U2OS; [1]): 32% and 17%; Population Healthy Nuclei (%) (U2OS; [1]): 61% and 76%; Population Hoechst High Intensity Objects (%) (U2OS; [1]): 2% and 1%; Population Membrane Permeable-Phenotype (%) (U2OS; [1]): 5% and 7%; Population Mitochondria Different-Phenotype (%) (U2OS; [1]): 2% and 5%; Population Mitotic Cells (%) (U2OS; [1]): 20% and 37%; Population Normal (%) (U2OS; [1]): 97% and 98%; Population Pyknosed Nuclei (%) (U2OS; [1]): 6% and 5%; Population Tubulin-Different-Phenotype (%) (U2OS; [1]): 2% and 11%; Total Cell Count (U2OS; [1]): 235 and 141; Population Apoptotic (%) (U2OS; [2]): 86% and 73%; Population Healthy Nuclei (%) (U2OS; [2]): 63% and 80%; Population Hoechst High Intensity Objects (%) (U2OS; [2]): 0% and 1%; Population Membrane Permeable-Phenotype (%) (U2OS; [2]): 5% and 10%; Population Mitochondria Different-Phenotype (%) (U2OS; [2]): 3%; Population Mitotic Cells (%) (U2OS; [2]): 13% and 26%; Population Normal (%) (U2OS; [2]): 99% and 98%; Population Pyknosed Nuclei (%) (U2OS; [2]): 6% and 10%; Population Tubulin-Different-Phenotype (%) (U2OS; [2]): 3% and 7%; Total Cell Count (U2OS; [2]): 252 and 139; Population Apoptotic (%) (U2OS; [3]): 86% and 80%; Population Fragmented Nuclei (%) (U2OS; [3]): 25% and 21%; Population Healthy Nuclei (%) (U2OS; [3]): 65% and 73%; Population Hoechst High Intensity Objects (%) (U2OS; [3]): 1%; Population Membrane Permeable-Phenotype (%) (U2OS; [3]): 7% and 6%; Population Mitochondria Different-Phenotype (%) (U2OS; [3]): 1%; Population Mitotic Cells (%) (U2OS; [3]): 13% and 20%; Population Normal (%) (U2OS; [3]): 98%; Population Pyknosed Nuclei (%) (U2OS; [3]): 8% and 5%; Population Tubulin-Different-Phenotype (%) (U2OS; [3]): 4% and 9%; Total Cell Count (U2OS; [3]): 278 and 177
